Experimental findings from ChEMBL document CHEMBL2040777, “N-Aryl-N'-(chroman-4-yl)ureas and thioureas display in vitro anticancer activity and selectivity on apoptosis-resistant glioblastoma cells: screening, synthesis of simplified derivatives, and structure-activity relationship analysis” (Eur J Med Chem, 2012) are described below.

Calls of active or inactive are those of the source. The rule behind the calls is not given here. A value given as a limit tells only on which side of the number the result lay.

For assay [1], the system named is T98G. Kind of assay: Growth inhibition of human T98G cells after 72 hrs by MTT assay. The format is functional, cell-based. A digest of the protocol:
(§1)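 Glioma lines were grown in RPMI with 10% heat-inactivated FCS, 4 mM glutamine, gentamicin and penicillin-streptomycin. Cells were plated for 24 h at 10,000–40,000 cells/mL, then exposed to compound for 72 h. MTT reduction to formazan was read at 570 nm (reference 630 nm). Six replicates were run.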

A short description of assay [2]: Selectivity index, ratio of IC50 for mouse astrocytes to IC50 for human U373 cells. More on the design: species or system U-373MG ATCC.
Assay [3] relates to Hs 683. Kind of assay: Selectivity index, ratio of IC50 for mouse astrocytes to IC50 for human Hs683 cells.
Assay [4] is described as follows: Growth inhibition of human U373 cells after 72 hrs by MTT assay. It is filed as functional, cell-based, U-373MG ATCC. The conditions noted are these: U373 MG. A digest of the protocol: as §1
For assay [5], the system named is B16-F10. Put plainly: Growth inhibition of mouse B16F10 cells after 72 hrs by MTT assay. The conditions noted are these: B16-F10, 72 h. The format is functional, cell-based.
For assay [6], the system named is T98G. Kind of assay: Selectivity index, ratio of IC50 for mouse astrocytes to IC50 for human T98G cells.
Assay [7] is described as follows: Growth inhibition of human Hs683 cells after 72 hrs by MTT assay. The format is functional, cell-based. The conditions noted are these: Hs 683, 72 h. A digest of the protocol:
as §1

For assay [8], the system named is U-373MG ATCC. Put plainly: Induction of apoptosis in human U373 cells assessed as increase in subG1 cell population at 3 to 10 uM after 24 hrs by flow cytometric analysis. The format is functional, cell-based.
Assay [9] is described as follows: Cell cycle arrest in human U373 cells assessed as accumulation at G0/G1 phase at 3 to 10 uM after 24 hrs by propidium iodide staining-based flow cytometric analysis. The format is functional. The conditions noted are these: U-373MG ATCC.

Regarding `CC1(C)CC(NC(=S)Nc2ccccc2Cl)c2cc(Br)ccc2O1` (configuration not stated), the IC50 in assay [1] was determined as 8 µM; in assay [4] it was 34 µM; in assay [5] it was 17 µM; in [7], 22 µM. Further, the “Ratio IC50” value in [2], in [3] and in assay [6] was less than 5 in each case.

`CC(=O)NC1CC(C)(C)Oc2ccc(Cl)cc21` (configuration not stated) gave an IC50 in assay [4] greater than 100 µM.

`CC1(C)CC(NC(=S)Nc2ccc([N+](=O)[O-])cc2)c2cc(Br)ccc2O1` (configuration not stated): the half-inhibitory concentration (IC50) in assay [1] was determined as 5 µM; in [4], 9 µM; in [5], 3 µM; in [7], 3 µM. Besides, the “Ratio IC50” value in [2], in assay [3] and in [6] was less than 2 each time.

As for `CC1(C)CC(NC(=S)Nc2ccc([N+](=O)[O-])cc2)c2cc(F)ccc2O1` (configuration not stated), the IC50 was 5 µM in assay [1], 3 µM in assay [4], 4 µM in [5] and 3 µM in assay [7]. The “Ratio IC50” value in [2], in assay [3] and in assay [6] was 5 throughout. In addition, the result in assay [8] was inactive. Besides, the result in assay [9] was Active.

Consider `CC1(C)CC(NC(=O)NS(=O)(=O)c2ccccc2)c2cc(Cl)ccc2O1` (configuration not stated), for which the IC50 in assay [1] was greater than 100 µM; in assay [4], 96 µM; in [7], greater than 100 µM.

Regarding `CC1(C)CC(NC(=S)Nc2ccc(C#N)cc2)c2cc(Cl)ccc2O1` (configuration not stated), the half-maximal inhibitory concentration (IC50) came out at 10 µM in assay [1], 10 µM in assay [4], 7 µM in [5] and 6 µM in [7]. Also, the “Ratio IC50” value in [2], in [3] and in [6] was 3 in each case.

`CC1(C)CC(NC(=O)Nc2cccc(Cl)c2)c2cc(Br)ccc2O1` (configuration not stated): the IC50 was found to be 67 µM in assay [1], 69 µM in assay [4] and 61 µM in [7].

Take `COc1ccc(NC(=S)NC2CC(C)(C)Oc3ccc(Br)cc32)cc1` (configuration not stated): the half-inhibitory concentration (IC50) worked out at 33 µM in assay [1], 40 µM in [4] and 29 µM in assay [7].

`CC1(C)CC(NC(=O)Nc2ccccc2Cl)c2cc(F)ccc2O1` (configuration not stated): the IC50 turned out to be 27 µM in [1], 40 µM in assay [4] and 29 µM in assay [7].

Take `CC1(C)CC(NC(=O)Nc2ccc(Cl)cc2)c2cc(Br)ccc2O1` (configuration not stated): the IC50 in [1] came out at 27 µM; in [4], 25 µM; in [5], 9 µM; in assay [7], 24 µM. For the same molecule, the “Ratio IC50” value in assay [2], in assay [3] and in [6] was 5 each time.

Turning to `O=[N+]([O-])c1cccc(NC(=S)NCc2cccc(Cl)c2)c1`, the half-maximal inhibitory concentration (IC50) worked out at 61 µM in assay [1], 32 µM in assay [4] and 41 µM in [7].

In the case of `CC1(C)CC(NC(=O)NCc2ccccc2)c2cc(Cl)ccc2O1` (configuration not stated), the IC50 in [1] stood at 15 µM; in [4], 66 µM; in assay [7], 47 µM.

Regarding `CC(C)NC1=NS(=O)(=O)c2cc(F)c(Cl)cc2N1`, the 50% inhibitory concentration (IC50) in assay [4] was greater than 100 µM.

Take `O=[N+]([O-])c1ccc(NC(=S)NCc2cccc(Cl)c2)cc1`: the 50% inhibitory concentration (IC50) worked out at 20 µM in [1], 27 µM in [4] and 27 µM in [7].

Consider `CC(C)NC(=O)NC1CC(C)(C)Oc2ccc(Cl)cc21` (configuration not stated), for which the half-maximal inhibitory concentration (IC50) is greater than 100 µM in assay [1], 62 µM in assay [4] and 85 µM in assay [7].

Take `CC1(C)CC(NC(=S)NCc2ccccc2)c2cc(Cl)ccc2O1` (configuration not stated): the IC50 in assay [1] turned out to be 99 µM; in [4], 64 µM; in assay [7], 43 µM.

In the case of `Cn1nnc2c(C(N)=O)ncn2c1=O` [TEMOZOLOMIDE], the IC50 was determined as 879 µM in [1], 220 µM in assay [4], 258 µM in assay [5] and 956 µM in assay [7].

Regarding `COc1ccc(Cl)cc1CNC(=S)Nc1ccc([N+](=O)[O-])cc1`, the IC50 in [1] is 35 µM; in assay [4] it was 22 µM; in [7], 15 µM.

Consider `COc1ccc(Cl)cc1CNC(=S)Nc1cccc([N+](=O)[O-])c1`, for which the IC50 was 32 µM in assay [4] and 23 µM in assay [7].

As for `O=[N+]([O-])c1cccc(NC(=S)NC2CCOc3ccc(Cl)cc32)c1` (configuration not stated), the 50% inhibitory concentration (IC50) in assay [1] is 10 µM; in assay [4], 8 µM; in assay [7], 7 µM.

`CC1(C)CC(NC(=S)Nc2cccc(C#N)c2)c2cc(Cl)ccc2O1` (configuration not stated): the IC50 was 10 µM in assay [1], 7 µM in [4], 6 µM in assay [5] and 6 µM in assay [7]. For the same molecule, the “Ratio IC50” value in assay [2], in [3] and in assay [6] was less than 5 throughout.

Regarding `CC(C)NC(=S)NC1CC(C)(C)Oc2ccc(Cl)cc21` (configuration not stated), the IC50 in [1] came out at 91 µM; in assay [4], 57 µM; in [7] it was 34 µM.

As for `CCNC(=S)NC1CC(C)(C)Oc2ccc(Cl)cc21` (configuration not stated), the figures for the concentration for half-maximal inhibition (IC50) in [1], in assay [4] and in [7] were greater than 100 µM, 96 µM and 72 µM, respectively.

`CCNC(=O)NC1CC(C)(C)Oc2ccc(Cl)cc21` (configuration not stated) yielded an IC50 in assay [4] greater than 100 µM.

Turning to `CCC(C)(C)NC1=NS(=O)(=O)c2cc(Cl)ccc2N1`, the IC50 in assay [4] is greater than 100 µM.

Take `CC1(C)CC(NC(=S)Nc2ccccc2)c2cc(Cl)ccc2O1` (configuration not stated): the IC50 was found to be 37 µM in assay [1], 46 µM in [4] and 32 µM in assay [7].

`CC1(C)CC(NC(=S)Nc2cccc([N+](=O)[O-])c2)c2cc(Br)ccc2O1` (configuration not stated): the concentration for half-maximal inhibition (IC50) in [1] is 4 µM; in [4] it was 4 µM; in assay [5] it was 5 µM; in [7] it was 3 µM. For the same molecule, the “Ratio IC50” value in [2], in assay [3] and in assay [6] was 2 each time.

As for `COc1ccccc1NC(=S)NC1CC(C)(C)Oc2ccc(Br)cc21` (configuration not stated), the figures for the 50% inhibitory concentration (IC50) in assay [1], in assay [4] and in assay [7] were 42 µM, 22 µM and 40 µM, respectively.

For the molecule `CC1(C)CC(NC(=O)NCc2ccccc2)c2cc(F)ccc2O1` (configuration not stated), the half-maximal inhibitory concentration (IC50) in [1] is 49 µM; in assay [4], 11 µM; in assay [7] it was 19 µM.

For the molecule `CC1(C)CC(NC(=O)NCc2ccccc2)c2cc(Br)ccc2O1` (configuration not stated), the 50% inhibitory concentration (IC50) in [1] is 38 µM; in assay [4], 27 µM; in assay [7] it was 38 µM.

For the molecule `CC1(C)CC(NC(=O)Nc2ccc(Cl)cc2)c2cc(F)ccc2O1` (configuration not stated), the figures for the half-inhibitory concentration (IC50) in [1], in assay [4] and in assay [7] were 30 µM, 24 µM and 25 µM, respectively.

Regarding `CC1(C)CC(NC(=S)Nc2cccc(C#N)c2)c2cc(F)ccc2O1` (configuration not stated), the 50% inhibitory concentration (IC50) amounted to 39 µM in assay [1], 30 µM in [4], 35 µM in [5] and 33 µM in assay [7].

On to `CCOC(=O)NC1CC(C)(C)Oc2ccc(Cl)cc21` (configuration not stated), for which the IC50 in [4] is greater than 100 µM.

With `CC1(C)CC(NC(=S)NCc2ccccc2)c2cc(Br)ccc2O1` (configuration not stated), the IC50 in [1] came to 54 µM; in assay [4] it was 29 µM; in assay [7] it was 34 µM.

As for `CC1(C)CC(NC(=S)Nc2ccc(C#N)cc2)c2cc(F)ccc2O1` (configuration not stated), the IC50 in assay [1] is 19 µM; in assay [4], 11 µM; in [5] it was 5 µM; in assay [7], 14 µM. Besides, the “Ratio IC50” value in assay [2], in assay [3] and in assay [6] was 3 in each case.

With `CC1(C)CC(NC(=S)NCc2ccccc2)c2cc(F)ccc2O1` (configuration not stated), the figures for the half-maximal inhibitory concentration (IC50) in assay [1], in [4] and in [7] were 40 µM, 27 µM and 25 µM, respectively.

`O=[N+]([O-])c1ccc(NC(=S)NC2CCOc3ccc(Cl)cc32)cc1` (configuration not stated): the concentration for half-maximal inhibition (IC50) turned out to be 12 µM in assay [1], 8 µM in [4] and 6 µM in assay [7].

As for `COc1cccc(NC(=S)NC2CC(C)(C)Oc3ccc(Br)cc32)c1` (configuration not stated), the IC50 in assay [1] stood at 87 µM; in assay [4], 66 µM; in assay [7] it was 81 µM.

Regarding `CC1(C)CC(NC(=O)Nc2cccc(Cl)c2)c2cc(F)ccc2O1` (configuration not stated), the results for the concentration for half-maximal inhibition (IC50) in assay [1], in assay [4] and in assay [7] were 45 µM, 39 µM and 38 µM, respectively.

Turning to `CC1(C)CC(NC(=S)Nc2cccc(Cl)c2)c2cc(Br)ccc2O1` (configuration not stated), the half-inhibitory concentration (IC50) in [1] came to 9 µM; in assay [4] it was 8 µM; in assay [5], 7 µM; in assay [7] it was 8 µM. Also, the “Ratio IC50” value in assay [2], in [3] and in [6] was less than 2 throughout.

`CC1(C)CC(NC(=S)Nc2ccc(C#N)cc2)c2cc(Br)ccc2O1` (configuration not stated): the IC50 turned out to be 24 µM in [1], 22 µM in [4] and 15 µM in assay [7]. Besides, the “Ratio IC50” value in assay [2], in [3] and in [6] was 2 each time.

For the molecule `CC1(C)CC(NC(=S)Nc2cccc([N+](=O)[O-])c2)c2cc(F)ccc2O1` (configuration not stated), the half-inhibitory concentration (IC50) in [1] was 9 µM; in [4], 6 µM; in assay [5] it was 6 µM; in assay [7] it was 6 µM. For the same molecule, the “Ratio IC50” value in assay [2], in assay [3] and in [6] was 2 throughout.

Regarding `CC1(C)CC(NC(=O)Nc2ccccc2)c2cc(Cl)ccc2O1` (configuration not stated), the IC50 in assay [1] was 34 µM; in assay [4], 68 µM; in assay [7] it was 33 µM.

With `CC1(C)CC(NC(=S)Nc2cccc(C#N)c2)c2cc(Br)ccc2O1` (configuration not stated), the half-inhibitory concentration (IC50) is 9 µM in assay [1], 6 µM in assay [4], 7 µM in assay [5] and 4 µM in [7]. The “Ratio IC50” value in assay [2], in [3] and in assay [6] was less than 5 in each case.
